Values after ≈ are worked out from the molar mass of the structure shown.

For series [1], the target named is T1, MecA (Staphylococcus aureus) (UniProt Q7DHH4).
T1 sequence (whole entry): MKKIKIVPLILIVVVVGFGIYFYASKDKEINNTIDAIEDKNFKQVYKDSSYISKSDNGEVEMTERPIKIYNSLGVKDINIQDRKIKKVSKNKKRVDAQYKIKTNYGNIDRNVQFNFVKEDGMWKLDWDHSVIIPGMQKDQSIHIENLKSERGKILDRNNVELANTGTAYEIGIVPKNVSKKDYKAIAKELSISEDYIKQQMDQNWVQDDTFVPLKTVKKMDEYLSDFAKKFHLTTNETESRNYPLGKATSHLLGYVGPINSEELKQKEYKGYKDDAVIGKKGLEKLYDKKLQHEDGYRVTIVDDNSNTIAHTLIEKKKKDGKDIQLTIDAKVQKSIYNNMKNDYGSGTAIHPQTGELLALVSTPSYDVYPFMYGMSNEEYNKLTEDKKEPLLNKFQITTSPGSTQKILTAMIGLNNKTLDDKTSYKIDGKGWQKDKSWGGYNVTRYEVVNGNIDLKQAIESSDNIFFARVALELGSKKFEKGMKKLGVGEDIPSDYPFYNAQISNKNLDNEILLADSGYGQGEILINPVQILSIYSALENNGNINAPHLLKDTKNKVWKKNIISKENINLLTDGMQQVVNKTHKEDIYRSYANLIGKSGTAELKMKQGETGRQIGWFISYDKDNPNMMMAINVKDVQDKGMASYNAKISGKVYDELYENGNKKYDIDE
Nature of the series: Binding affinity to PBP2a in clindamycin/erythromycin/spectinomycin-resistant mec-positive Staphylococcus aureus NRS70 assessed potentiation of piperacillin and tazobactam-induced bactericidal activity by measuring log reduction in bacterial count at 0.5 times MIC measured after 24 hrs by time-kill assay.

In another series the test system is Clostridioides difficile. Nature of the series: Antibacterial activity against Clostridium difficile ATCC 43255 measured after 16 to 20 hrs by microdilution method. Type of series: functional. On the technique in general: Broth dilution looks for growth in wells or tubes with falling amounts of substance.
A short description of series [2]: Time at which plasma concentration stays above in vitro MIC for clindamycin/erythromycin/spectinomycin-resistant mec-positive Staphylococcus aureus NRS70 in ICR mouse at 10 mg/kg, iv. The format is ADME, organism-based. Conditions: in vivo. A digest of the protocol:
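Female ICR mice given single iv tail-vein dose (50 μL of 2 or 4 mg/mL in 20% DMSO/10% Tween-80/70% water); terminal blood at 5, 40 min, 2, 4, 8 h, n = 2 per time point; plasma acetonitrile-precipitated with internal standard, UPLC-UV 285 nm on C18; time above MIC read from concentration profile.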

Series [3] in a line: Elimination half life in ICR mouse at 10 mg/kg, po administered via gavage by UV-UPLC analysis. The format is ADME, organism-based. Conditions: in vivo, read-out: beta t1/2 (converted).
The nature of series [4]: Selectivity index, ratio of IC50 for human HeLa cells to MIC for clindamycin/erythromycin/spectinomycin-resistant mec-positive Staphylococcus aureus NRS70. The format is toxicity. In outline:
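HeLa cytotoxicity by XTT assay in triplicate, IC50 by nonlinear regression; ratio IC50 over broth microdilution MIC against NRS70.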

Series [5] can be described thus: AUC (0 to last) in ICR mouse at 10 mg/kg, iv by UV-UPLC analysis. Type of series: ADME, organism-based. Set-up: dose 10 mg/kg, time 0 - last, route intravenous. Conditions: in vivo. A digest of the protocol:
(§1)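 Female ICR mice, 6–8 weeks old, 20–25 g. Each received 50 μL by tail-vein injection (5 or 10 mg/kg) of a filter-sterilized 2 or 4 mg/mL solution in 20% DMSO/10% Tween-80/70% water. Terminal blood was collected and plasma harvested by centrifugation. Plasma was precipitated with acetonitrile containing internal standard, and the supernatant was analyzed by C18 UPLC with UV detection at 285 nm.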

Series [6] deals with Staphylococcus aureus. Put plainly: Bactericidal activity against methicillin resistant Staphylococcus aureus NRS70 infected in ICR mouse model of neutropenic thigh infection assessed as log reduction in bacterial count in thigh at 40 mg/kg, sc administered at 8 hrs interval for 3 times starting from 1 hr post infection and measured 24 hrs post infection. Type of series: functional. In outline:
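Female ICR mice (6–8 weeks, 20–25 g) made neutropenic with cyclophosphamide 200 mg/kg ip at 4 and 1 days pre-infection; 0.1 mL NRS70 at 1 × 10^6 CFU/mL in brain heart infusion injected into right thigh; drug in 10% DMSO/90% water sc every 8 h ×3 from 1 h post-infection; thigh CFU counted at 24 h; n = 8/group; mean ± SEM, one-way ANOVA with Tukey test.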

In the next series the test system is HeLa. Nature of the series: Cytotoxicity against human HeLa cells assessed as reduction in cell viability measured after 16 hrs by XTT assay. Type of series: cell-based. A digest of the protocol: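 HeLa cells (ATCC CCL-2), run in triplicate. Viability was read by XTT, and IC50 was obtained by nonlinear regression.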
Series [7] can be described thus: Protein binding in human plasma at 10 uM measured after 6 hrs UV-UPLC based rapid equilibrium dialysis method. The format is ADME, cell-free. A digest of the protocol: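 Rapid equilibrium dialysis: human plasma was cleared by centrifugation and spiked from a 1 mM DMSO stock to a final 10 μM, against 0.1 M PBS pH 7.4. Dialysis ran 6 h at 37 °C with orbital shaking. Buffer (free) and plasma (total) aliquots were mixed with internal standard in acetonitrile and measured by UPLC-UV at 285 nm. B% = (Cp−Cf)/Cp×100.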
(In equilibrium dialysis free small molecules cross a membrane that holds back macromolecules.)

In a further series the test system is Bacillus cereus. Put plainly: Antibacterial activity against Bacillus cereus ATCC 13061 measured after 16 to 20 hrs by microdilution method. Type of series: functional. In outline:
(§2)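 CLSI broth microdilution: two-fold serial dilutions in triplicate in cation-adjusted Mueller–Hinton broth with 2% NaCl, inoculum 5 × 10^5 CFU/mL, incubated at 37 °C for 16–20 h. MIC is the lowest concentration preventing visible growth.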

Series [8] concerns Staphylococcus aureus. Nature of the series: Selectivity ratio of MIC for Staphylococcus aureus ATCC 29213 in presence of bovine serum albumin to MIC for Staphylococcus aureus ATCC 29213 in absence of bovine serum albumin. The format is functional. A digest of the protocol:
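S. aureus ATCC29213 MIC was run by CLSI microdilution in cation-adjusted Mueller–Hinton broth plus 2% NaCl, with and without 0.5% bovine serum albumin. Compounds were two-fold serially diluted in triplicate, inoculum was 5 × 10^5 CFU/mL, and plates were incubated at 37 °C for 16–20 h. The endpoint was the lowest concentration with no visible growth.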

A further series deals with Bacillus licheniformis. Nature of the series: Antibacterial activity against Bacillus licheniformis ATCC 12759 measured after 16 to 20 hrs by microdilution method. Type of series: functional. In outline: as §2
In a further series the test system is Enterococcus faecalis. Put plainly: Antibacterial activity against Enterococcus faecalis ATCC 29212 measured after 16 to 20 hrs by microdilution method. Type of series: functional. A digest of the protocol: as §2
A short description of series [9]: Clearance in ICR mouse at 10 mg/kg, iv by UV-UPLC analysis relative to hepatic blood flow. The format is ADME, organism-based. The note with it: in vivo. In outline: as §1
Series [10] concerns Staphylococcus aureus. Nature of the series: […] activity against clindamycin/erythromycin/spectinomycin-resistant mec-positive Staphylococcus aureus NRS70 incubated for 16 to 20 hrs followed by re-plating on agar plate. The note with it: read-out: MBC99.9. The format is functional.
The nature of series [11]: AUC (0 to infinity) in ICR mouse at 10 mg/kg, po administered via gavage by UV-UPLC analysis. The format is ADME, organism-based. Further details: dose 10 mg/kg, route oral, time infinity. The note with it: in vivo.
Series [12] concerns Staphylococcus aureus. Put plainly: Antibacterial activity against clindamycin/erythromycin/spectinomycin-resistant mec-positive Staphylococcus aureus NRS70 measured after 16 to 20 hrs by microdilution method. Type of series: functional. In outline: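 CLSI broth microdilution; two-fold serial compound dilutions in triplicate in cation-adjusted Mueller–Hinton broth with 2% NaCl, inoculum 5 × 10^5 CFU/mL; 37 °C for 16–20 h; MIC = lowest concentration with no visible growth.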

What is called MIC is the least concentration at which growth counts as inhibited. The term IC50 denotes the concentration needed to halve the response being measured. For orientation: AUC(0-inf) means total exposure, with the tail of the curve extrapolated. Low values mean less exposure, high ones more exposure. As for `N#Cc1ccc(/C=C/c2nc3ccccc3c(=O)n2-c2cc(C(=O)O)ccc2F)cc1`, the log(activity) in series [1] was greater than 3; in the series on Staphylococcus aureus [6], 0.78. Moreover, the MIC in the series with Clostridioides difficile is 128 µg/mL (≈ 311 µM); with Bacillus cereus it was greater than 128 µg/mL; in the series on Bacillus licheniformis it was greater than 128 µg/mL; against Enterococcus faecalis, greater than 128 µg/mL; in the series with Staphylococcus aureus [12], 0.5 µg/mL (≈ 1.22 µM). Further, the “T>MIC” value in [2] was determined as 4 h. Further, the half-life in [3] was 11.2 h. The values for the selectivity ratio (in series [4]; in the series on Staphylococcus aureus [8]) were 124 and “<=4”, respectively. In addition, the AUClast in series [5] turned out to be 1290 µg·min/mL. The IC50 in the series on HeLa worked out at 62 µg/mL (≈ 151 µM). In series [7], this molecule gave a PPB of 95.4%. Further, the CL in series [9] was less than 10%. Further, in the series with Staphylococcus aureus [10], the MBC is greater than 128 µg/mL. Further, the area under the curve AUC(0-inf) in [11] was 16800 ng·h/mL.
